Activity calls are given as the source filed them. The rule behind the calls is not given here.
Legend:
[1] = test system: EB-3; experiment: Cytotoxic activity against human EB3 cells assessed as growth inhibition up to 25 uM after 3 days by MTT assay; type: functional, cell-based
Summary of the method: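 EB-3 (EBV-infected human Burkitt's lymphoma) cells seeded at 2 × 10^4 per well in RPMI-1640 with 10% FCS and 1% penicillin/streptomycin, cultured overnight at 37 °C, 5% CO2, then given compound or DMSO vehicle. 2-fold dilution series from DMSO stocks; 3 days exposure. MTT added for 4 h, formazan dissolved in acidic 2-propanol, A570 minus 630 nm. Three experiments in duplicate.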

[2] = target: T1, Histone deacetylase 8 (Homo sapiens) (UniProt Q9BY41); experiment: Inhibition of human recombinant HDAC8 at 20 uM using [Ac-Leu-Gly-Lys(Ac)-AMC substrate incubated for 15 to 30 mins
T1 sequence (whole entry): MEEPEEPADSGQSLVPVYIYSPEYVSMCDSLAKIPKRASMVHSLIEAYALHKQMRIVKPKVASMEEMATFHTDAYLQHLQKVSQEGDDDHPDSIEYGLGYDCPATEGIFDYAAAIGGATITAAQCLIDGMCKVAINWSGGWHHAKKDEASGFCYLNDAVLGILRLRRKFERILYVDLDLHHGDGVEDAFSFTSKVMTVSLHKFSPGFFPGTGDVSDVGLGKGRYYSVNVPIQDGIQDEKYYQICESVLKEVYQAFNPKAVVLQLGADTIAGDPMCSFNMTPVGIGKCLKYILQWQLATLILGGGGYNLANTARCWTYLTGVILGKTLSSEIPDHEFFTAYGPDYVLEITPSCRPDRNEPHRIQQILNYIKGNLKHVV
Summary of the method: (§1)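 Recombinant human enzyme (HDAC6 2.4 ng/μL; HDAC8 0.2 ng/μL final) in pH 8.0 Tris buffer with BSA. Ac-Leu-Gly-Lys(Ac)-AMC substrate at 20 μM for HDAC6 and 200 μM for HDAC8. Incubated 30 min at 37 °C, then trypsin development 15–30 min at room temperature. Fluorescence read at ex 360/em 460 nm.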

[3] = target: T2, Protein deacetylase HDAC6 (Homo sapiens, UniProt Q9UBN7); experiment: Inhibition of human recombinant HDAC6 using [Ac-Leu-Gly-Lys(Ac)-AMC substrate incubated for 15 to 30 mins
T2 sequence (Q9UBN7 whole entry): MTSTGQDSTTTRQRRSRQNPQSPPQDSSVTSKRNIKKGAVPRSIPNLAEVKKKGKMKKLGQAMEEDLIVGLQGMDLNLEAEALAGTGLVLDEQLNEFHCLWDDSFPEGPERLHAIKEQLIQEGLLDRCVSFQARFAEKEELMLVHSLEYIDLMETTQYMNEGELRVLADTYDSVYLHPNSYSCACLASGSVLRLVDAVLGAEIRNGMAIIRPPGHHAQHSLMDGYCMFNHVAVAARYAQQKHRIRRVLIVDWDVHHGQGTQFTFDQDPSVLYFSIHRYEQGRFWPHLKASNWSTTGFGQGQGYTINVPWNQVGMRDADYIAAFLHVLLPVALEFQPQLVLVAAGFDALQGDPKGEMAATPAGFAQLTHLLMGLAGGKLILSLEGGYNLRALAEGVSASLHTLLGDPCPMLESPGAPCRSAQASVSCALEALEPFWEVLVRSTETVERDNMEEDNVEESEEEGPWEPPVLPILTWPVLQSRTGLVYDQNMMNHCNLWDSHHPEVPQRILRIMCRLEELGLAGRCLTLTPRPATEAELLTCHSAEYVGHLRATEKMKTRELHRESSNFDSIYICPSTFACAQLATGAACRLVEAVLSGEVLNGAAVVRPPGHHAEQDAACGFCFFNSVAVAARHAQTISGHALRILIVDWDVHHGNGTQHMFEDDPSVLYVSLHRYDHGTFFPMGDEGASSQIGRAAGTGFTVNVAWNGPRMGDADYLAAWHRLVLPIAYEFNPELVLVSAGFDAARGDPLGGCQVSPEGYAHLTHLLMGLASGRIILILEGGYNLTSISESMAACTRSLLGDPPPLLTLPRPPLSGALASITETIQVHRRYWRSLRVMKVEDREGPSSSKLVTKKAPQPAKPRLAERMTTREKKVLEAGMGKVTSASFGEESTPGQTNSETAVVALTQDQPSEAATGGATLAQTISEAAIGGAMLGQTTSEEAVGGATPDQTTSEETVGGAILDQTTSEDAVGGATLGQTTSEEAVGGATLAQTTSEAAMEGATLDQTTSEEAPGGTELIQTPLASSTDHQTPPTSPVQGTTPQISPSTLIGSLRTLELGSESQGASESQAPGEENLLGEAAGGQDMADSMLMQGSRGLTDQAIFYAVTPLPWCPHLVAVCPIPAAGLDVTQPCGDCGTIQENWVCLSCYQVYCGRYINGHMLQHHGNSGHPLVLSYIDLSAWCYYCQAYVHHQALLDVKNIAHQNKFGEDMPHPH

[4] = target: T3, Histone deacetylase 8 (Homo sapiens, UniProt Q9BY41); experiment: Inhibition of human recombinant HDAC8 using [Ac-Leu-Gly-Lys(Ac)-AMC substrate incubated for 15 to 30 mins
T3 sequence (Q9BY41 whole entry): T1 sequence (whole entry)

[5] = target: Histone deacetylase 3 (Homo sapiens, UniProt O15379); experiment: Inhibition of human recombinant HDAC3 using [Ac-Leu-Gly-Lys(Ac)-AMC substrate incubated for 15 to 30 mins
Histone deacetylase 3, sequence (O15379 whole entry): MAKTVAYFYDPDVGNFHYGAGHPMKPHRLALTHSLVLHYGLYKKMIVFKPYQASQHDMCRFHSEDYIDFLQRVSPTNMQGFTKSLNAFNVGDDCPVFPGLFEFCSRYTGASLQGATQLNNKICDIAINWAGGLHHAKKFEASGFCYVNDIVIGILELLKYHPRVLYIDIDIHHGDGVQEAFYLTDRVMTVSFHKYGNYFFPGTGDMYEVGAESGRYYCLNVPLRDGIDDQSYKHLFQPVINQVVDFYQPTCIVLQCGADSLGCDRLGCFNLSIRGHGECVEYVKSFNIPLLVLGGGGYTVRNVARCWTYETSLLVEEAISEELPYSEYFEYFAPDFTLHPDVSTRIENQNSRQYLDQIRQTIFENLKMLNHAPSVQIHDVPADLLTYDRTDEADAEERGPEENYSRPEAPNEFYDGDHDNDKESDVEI

[6] = target: T4, Polyamine deacetylase HDAC10 (Homo sapiens, UniProt Q969S8); experiment: Inhibition of human recombinant HDAC10 using Ac-Arg-His-Lys(Ac)-Lys(Ac)-AMC substrate incubated for 15 to 30 mins
T4 sequence (Q969S8 whole entry): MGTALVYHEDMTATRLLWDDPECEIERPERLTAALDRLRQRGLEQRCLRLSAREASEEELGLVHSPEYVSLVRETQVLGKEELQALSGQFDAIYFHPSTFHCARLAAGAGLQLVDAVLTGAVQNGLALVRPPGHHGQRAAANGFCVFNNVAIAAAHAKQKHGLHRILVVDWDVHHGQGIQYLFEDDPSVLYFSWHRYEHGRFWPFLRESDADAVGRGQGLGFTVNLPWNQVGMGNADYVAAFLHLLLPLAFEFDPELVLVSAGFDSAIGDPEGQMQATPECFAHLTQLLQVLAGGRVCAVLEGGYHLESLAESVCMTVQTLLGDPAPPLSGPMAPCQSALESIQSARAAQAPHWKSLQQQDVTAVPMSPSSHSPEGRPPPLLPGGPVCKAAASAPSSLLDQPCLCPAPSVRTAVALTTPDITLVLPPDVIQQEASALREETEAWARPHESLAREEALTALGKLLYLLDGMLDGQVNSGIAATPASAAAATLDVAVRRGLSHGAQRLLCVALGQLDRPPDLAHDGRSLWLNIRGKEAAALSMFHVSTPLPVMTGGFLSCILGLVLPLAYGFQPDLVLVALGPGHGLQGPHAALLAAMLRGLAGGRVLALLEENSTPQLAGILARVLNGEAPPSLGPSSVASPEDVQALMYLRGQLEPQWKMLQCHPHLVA

[7] = target: Histone deacetylase 2 (Homo sapiens, UniProt Q92769); experiment: Inhibition of human recombinant HDAC2 using [Ac-Leu-Gly-Lys(Ac)-AMC substrate incubated for 15 to 30 mins
Histone deacetylase 2, sequence (Q92769 whole entry): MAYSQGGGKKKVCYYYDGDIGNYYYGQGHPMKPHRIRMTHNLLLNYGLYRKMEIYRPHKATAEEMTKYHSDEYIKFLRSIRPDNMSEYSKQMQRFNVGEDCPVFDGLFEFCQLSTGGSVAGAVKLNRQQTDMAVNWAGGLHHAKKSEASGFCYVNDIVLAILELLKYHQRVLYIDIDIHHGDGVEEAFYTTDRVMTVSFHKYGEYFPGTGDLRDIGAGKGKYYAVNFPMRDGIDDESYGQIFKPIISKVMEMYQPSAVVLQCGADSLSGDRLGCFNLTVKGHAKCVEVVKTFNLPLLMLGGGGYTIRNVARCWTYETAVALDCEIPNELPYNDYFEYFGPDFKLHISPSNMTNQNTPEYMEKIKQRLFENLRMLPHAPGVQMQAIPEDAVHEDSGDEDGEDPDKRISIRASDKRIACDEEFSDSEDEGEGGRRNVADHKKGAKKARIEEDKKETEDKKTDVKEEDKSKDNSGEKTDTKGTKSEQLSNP

[8] = target: Histone deacetylase 1 (Homo sapiens, UniProt Q13547); experiment: Inhibition of human recombinant HDAC1 using [Ac-Leu-Gly-Lys(Ac)-AMC substrate incubated for 15 to 30 mins
Histone deacetylase 1, sequence (Q13547 whole entry): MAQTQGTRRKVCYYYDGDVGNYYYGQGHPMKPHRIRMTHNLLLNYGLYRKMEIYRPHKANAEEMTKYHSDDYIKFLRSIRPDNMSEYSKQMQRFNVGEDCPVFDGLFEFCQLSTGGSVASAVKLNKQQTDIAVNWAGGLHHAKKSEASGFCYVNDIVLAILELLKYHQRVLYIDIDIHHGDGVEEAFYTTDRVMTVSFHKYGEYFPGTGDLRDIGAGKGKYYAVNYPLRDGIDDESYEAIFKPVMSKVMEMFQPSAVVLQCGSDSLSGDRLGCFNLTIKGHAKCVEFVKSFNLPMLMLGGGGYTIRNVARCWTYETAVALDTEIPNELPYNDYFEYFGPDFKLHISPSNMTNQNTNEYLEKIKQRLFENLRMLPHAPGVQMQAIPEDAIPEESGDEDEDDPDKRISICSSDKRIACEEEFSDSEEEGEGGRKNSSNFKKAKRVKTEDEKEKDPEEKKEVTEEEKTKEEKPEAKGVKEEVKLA

[9] = target: T5, Histone deacetylase 11 (Homo sapiens, UniProt Q96DB2); experiment: Inhibition of human recombinant HDAC11 using [Ac-Leu-Gly-Lys(Ac)-AMC substrate incubated for 15 to 30 mins
T5 sequence (Q96DB2 whole entry): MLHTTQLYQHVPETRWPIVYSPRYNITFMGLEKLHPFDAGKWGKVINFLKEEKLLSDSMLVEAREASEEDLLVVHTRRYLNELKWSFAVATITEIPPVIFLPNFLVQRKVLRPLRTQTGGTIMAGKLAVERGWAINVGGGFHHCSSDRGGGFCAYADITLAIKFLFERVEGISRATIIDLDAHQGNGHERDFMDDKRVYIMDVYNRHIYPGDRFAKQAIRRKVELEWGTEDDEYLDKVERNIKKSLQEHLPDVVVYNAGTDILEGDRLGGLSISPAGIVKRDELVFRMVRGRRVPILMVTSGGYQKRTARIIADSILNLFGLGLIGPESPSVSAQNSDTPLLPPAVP

[10] = target: T6, Protein deacetylase HDAC6 (Homo sapiens) (UniProt Q9UBN7); experiment: Inhibition of human recombinant HDAC6 at 20 uM using [Ac-Leu-Gly-Lys(Ac)-AMC substrate incubated for 15 to 30 mins; summary of the method: as §1
T6 sequence (whole entry): T2 sequence (Q9UBN7 whole entry)

[11] = Cytotoxic activity against human EB3 cells after 3 days by MTT assay; type: functional; conditions: EB-3, 72 h
Summary of the method: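 EBV-infected human Burkitt's lymphoma EB-3 cells seeded at 2 × 10^4 cells/well in RPMI-1640 with 10% FCS and 1% penicillin/streptomycin, cultured overnight at 37 °C, 5% CO2. Compounds added as 2-fold dilution series from DMSO stocks, top final concentration 50 or 100 μM; DMSO vehicle control. After 3 days, MTT added for 4 h. Formazan dissolved in acidic 2-propanol, A570 read minus A630. Three experiments in duplicate.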

SMILES | growth inhibition (GI) [1] | inhibition [2] | Ki ([3]; read-out: Ki) | Ki [4] | Ki [5] | Ki [6] | Ki [7] | Ki [8] | Ki [9] | Ki ([4]; read-out: Ki) | Ki [3] | inhibition [10] | GI50 [11]
CC(C)[C@H]1NC(=O)[C@@H](C)[C@@H](C/C=C\CCC(N)=O)NC(=O)[C@@H](Cc2ccc(O)cc2)NC(=O)[C@@H](C)NC1=O | inactive |  |  |  |  |  |  |  |  |  |  |  | 
CC(C)[C@H]1NC(=O)C[C@@H](/C=C/CCCC(=O)O)NC(=O)[C@@H](Cc2ccc(O)cc2)NC(=O)[C@@H](C)NC1=O | inactive | < 50% | 2200 nM | Not Active | 500 nM | 700 nM | 600 nM | 700 nM | 1300 nM |  |  |  | 
CC(C)[C@H]1NC(=O)C[C@@H](CCCCCC(=O)O)NC(=O)[C@@H](Cc2c[nH]c3ccccc23)NC(=O)[C@@H](C)NC1=O |  |  | 1900 nM |  | 500 nM | 170 nM | 300 nM | 900 nM | 300 nM | 4300 nM |  |  | 
CC(C)[C@H]1NC(=O)C[C@@H](/C=C/CCCC(=O)O)NC(=O)[C@@H](Cc2c[nH]c3ccccc23)NC(=O)[C@@H](C)NC1=O |  |  | 3700 nM |  | 600 nM | 600 nM | 400 nM | 500 nM | 1100 nM | 3000 nM |  |  | 
CC(C)[C@H]1NC(=O)C[C@@H](CCCCCC(=O)O)NC(=O)[C@@H](Cc2ccc(O)cc2)NC(=O)[C@@H](C)NC1=O | inactive | < 50% | 3000 nM | Not Active | 200 nM | 300 nM | 300 nM | 1000 nM | 1000 nM |  |  |  | 
CC(C)[C@H]1NC(=O)C[C@@H](C/C=C\CCC(=O)O)NC(=O)[C@@H](Cc2c[nH]c3ccccc23)NC(=O)[C@@H](C)NC1=O | inactive |  |  |  | 500 nM | 230 nM | 300 nM | 200 nM | 900 nM | 4500 nM | Not Active |  | 
CC(C)[C@H]1NC(=O)[C@@H](C)[C@@H](C/C=C\CCC(=O)O)NC(=O)[C@@H](Cc2ccccc2)NC(=O)[C@@H](C)NC1=O | inactive |  |  |  |  |  |  |  |  |  |  |  | 
CC(C)[C@H]1NC(=O)C[C@@H](/C=C/CCCC(=O)O)NC(=O)[C@@H](Cc2ccccc2)NC(=O)[C@@H](C)NC1=O |  |  |  |  | 1400 nM | 1600 nM | 1700 nM | 1200 nM | 3200 nM | 6000 nM | Not Active | < 50% | 
CC(C)[C@H]1NC(=O)C[C@@H](C/C=C\CCC(=O)O)NC(=O)[C@@H](Cc2ccccc2)NC(=O)[C@@H](C)NC1=O | inactive | < 50% |  | Not Active | 800 nM | 700 nM | 900 nM | 600 nM | 1500 nM |  | Not Active | < 50% | 
CCC(=O)CCCCC[C@@H]1NC(=O)[C@H]2CCCCN2C(=O)[C@H]([C@@H](C)CC)NC(=O)[C@H](Cc2cn(OC)c3ccccc23)NC1=O [APICIDIN] |  |  |  |  |  |  |  |  |  |  |  |  | 800 nM
CC(C)[C@H]1NC(=O)C[C@@H](CCCCCC(=O)O)NC(=O)[C@@H](Cc2ccccc2)NC(=O)[C@@H](C)NC1=O |  | < 50% |  | Not Active | 700 nM | 1000 nM | 800 nM | 900 nM | 2000 nM |  | Not Active | < 50% | 
CC(C)[C@H]1NC(=O)C[C@@H](C/C=C\CCC(=O)O)NC(=O)[C@@H](Cc2ccc(O)cc2)NC(=O)[C@@H](C)NC1=O | inactive |  | 6000 nM | Not Active | 300 nM | 300 nM | 300 nM | 300 nM | 800 nM |  |  |  | 
CC(C)[C@H]1NC(=O)[C@@H](C)[C@@H](C/C=C\CCC(=O)O)NC(=O)[C@@H](Cc2ccc(O)cc2)NC(=O)[C@@H](C)NC1=O | inactive |  |  |  |  |  |  |  |  |  |  |  | 

— ChEMBL document CHEMBL3351463, “Methyl effect in azumamides provides insight into histone deacetylase inhibition by macrocycles” (J Med Chem, 2014)
